This data set is described as follows: Toxicity liver stage against HepG2, at 10uM. The format is cell-based. The arrangement: test concentration 10 uM, cell line HepG2-A16-CD81EGFP. Particulars: human, HepG2-A16-CD81EGFP cells; read-out: INHIBITION
In a few lines:
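Uninfected HepG2-A16-CD81EGFP cells, 3 × 10^3 per well, 1536-well, plated on prespotted compound at 10 μM final, parasite-free screening media added to match infected plates; puromycin 10 μM positive, DMSO 0.5% negative; run in parallel with 48 h PbLuc assay at 37 °C, 5% CO2; viability by CellTiter-Glo luminescence, normalized to controls.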

Regarding `CC(SCC(=O)N(C)CC(=O)NC1CC1)c1ccc(F)c(F)c1` (stereo not drawn), the cytotoxicity at 10 µM is -0.369%.

As to `O=C(NCC1(O)CCOCC1)c1ccn(-c2ccccc2F)n1`, the cytotoxicity at 10 µM was -0.636%.

For the compound `Cn1cc(CC(=O)N2CCCC(c3ccn[nH]3)C2)cn1` (stereo not drawn), the cytotoxicity at 10 µM is -4.89%.

`Cc1ccc(CN2CC3(CCN(S(=O)(=O)c4ccccc4)C3)C2)o1`: the cytotoxicity at 10 µM is -2.3%. The figure for `CN1CCN(C(=O)CCCc2ccccn2)c2ccc(F)cc21` is 1.66%; for `COc1cc(CC2CC(C(N)=O)=NO2)cc2c1OCO2` (stereo not drawn) it is 5.32%; for `Cc1[nH]c(=O)[nH]c(=O)c1CN1CCCC(CCc2ccccc2F)C1` (stereo not drawn) it is -4.19%.

`Cc1cnn(CC2CN(CCCS(C)(=O)=O)CCO2)c1` (stereo not drawn): the cytotoxicity at 10 µM is -2.45%. To `FC(F)(F)c1ccc(-c2noc3c2CN(CC2CCCO2)CC3)cc1` (stereo not drawn) belongs 1.99%; to `Cc1cc(Oc2ccccc2)nc(C2CCN(CCO)CC2)n1`, -1.99%. To `Cc1cc(Br)ccc1NCc1ccc(C(=O)N(C)C)[nH]1` belongs 5.68%; to `Cc1cc(C)c(CNC(=O)NCc2ccc3c(c2)OCCO3)c(=O)[nH]1`, -11.6%; to `CC(C)(NS(C)(=O)=O)c1nc(-c2cccc(Cl)c2)no1`, 2.31%. The figure for `Cc1cc(CNC2(c3ccccc3)CCCCC2)no1` is 2.94%. In the case of `Cc1csc(NC(=O)CN2CCCC(Cn3nc(C)nc3C)C2)n1` (stereo not drawn), the cytotoxicity at 10 µM is -3.95%. With `CC(NC(=O)NCCCn1cncn1)c1ccc(C(F)(F)F)cc1` (stereo not drawn), the cytotoxicity at 10 µM is -7.1%. Consider `Fc1cccc(Cl)c1CN1CCn2c(nnc2C2CC2)C1`, for which the cytotoxicity at 10 µM worked out at 8.7%. For the compound `CC(C)NC(=O)N1CCC[C@H]1C(=O)NCCCc1cccc(F)c1`, the cytotoxicity at 10 µM is 4.27%. The figure for `CN(c1ccc(CNc2ccc(Cl)cn2)cc1)S(C)(=O)=O` is 5.03%; for `CCCNC(=O)CNc1ccc2c(c1)N(C(=O)OC(C)(C)C)CCC2` it is 13%; for `CC(SCCS(C)(=O)=O)c1nc(Cc2ccc(F)cc2)no1` (stereo not drawn) it is 4.6%.

Regarding `CCCc1nc(N[C@H]2COC[C@@H]2N2CCCC2)c2cnn(C)c2n1`, the cytotoxicity at 10 µM was -6.56%. To `O=S(=O)(C1CC1)N1CCOC2(CCCN(c3cccc(F)c3)C2)C1` (stereo not drawn) belongs 8.46%; to `Cc1cnc(-c2cccc(-c3ccn(CCCO)n3)c2)nc1N(C)C`, -7.6%; to `CCc1c(O)nc2nc(N3CCOCC3)nn2c1C`, 10.8%. To `COc1ccc2c(=O)n(CC3CC3)ccc2c1OC` belongs 12.8%. To `Cc1ccc2c(c1)C(NC(=O)C1CCN(S(C)(=O)=O)CC1)CC(C)(C)O2` (stereo not drawn) belongs 2.22%; to `Cc1nc(CNC(=O)Cn2nc(-c3ccc(F)cc3)oc2=O)cs1`, 1.12%; to `Cc1nc(CN2CCC(NS(C)(=O)=O)CC2)co1`, -12.4%. With `CCc1ccc(C(=O)NCc2ccnc(N3CCN(C)CC3)c2)o1`, the cytotoxicity at 10 µM is -9.07%. With `CN(C)CCCNCCC(Cc1ccccc1)C1CCOC(C)(C)C1` (stereo not drawn), the cytotoxicity at 10 µM is -4.08%. The figure for `Cc1ccsc1[C@@H]1CCN(C(=O)CCc2n[nH]c(C)c2C)C[C@H]1O` is 7.04%; for `CC(C)(NS(C)(=O)=O)C(=O)NCc1cccc(Br)c1` it is -2.42%; for `CC1CCN(S(=O)(=O)N2Cc3ccccc3C[C@H]2C(N)=O)CC1` it is -6.64%.

As for `NC1CCc2c(ccc(=O)n2CC2CC2)C1` (stereo not drawn), the cytotoxicity at 10 µM is -4.37%. To `COc1cc(C(=O)NS(=O)(=O)c2cncc(Br)c2)ccc1C` belongs -2.45%; to `Cn1cnnc1C1CCCN(C(=O)NCc2ccccc2)C1` (stereo not drawn), -14%. As to `O=C(c1cncc(N2CCC3(CC2)NCCNC3=O)n1)N1CCCCC1`, the cytotoxicity at 10 µM is -2.4%. To `Cc1nc2c(c(NCC(O)c3ccccc3Cl)n1)CCNCC2` (stereo not drawn) belongs -2.88%. As to `COC[C@@]12CCO[C@@H]1CCN(C(=O)c1ccc(F)c(F)c1)C2`, the cytotoxicity at 10 µM was -2.59%. To `COCCNc1c(C#N)c2c(c3nncn13)CN(C)CC2` belongs 6.83%; to `O=C1OCCN1CCOc1nc(-c2ccccc2Cl)no1`, -11.3%. In the case of `Cc1ccc(C(=O)N2C[C@@H]3OCCN(CCN4CCCC4)[C@@H]3C2)cn1`, the cytotoxicity at 10 µM is 2.39%. To `NC(=O)C1(Cc2ccccc2-c2ccccc2)CCCN(CC2CC2)C1` (stereo not drawn) belongs 1.67%. `CC(=O)N1CCC(C)(c2cc[nH]n2)CC1`: the cytotoxicity at 10 µM is -4.07%. To `Cc1cnccc1CN(C)Cc1c[nH]nc1-c1ccc(F)cc1F` belongs -5.93%; to `OC(COCc1ccc2c(c1)OCO2)CN1CC(n2cccn2)C1` (stereo not drawn), -5.89%; to `Cc1noc(C)c1CCC(=O)NCCc1cccs1`, -3.11%. In the case of `N#CCCn1cnc2c(Br)cc(Br)cc2c1=O`, the cytotoxicity at 10 µM is -5.35%.

For `CS(=O)(=O)CCCOc1cccc(-n2ccnc2)c1`, the cytotoxicity at 10 µM came to 5.13%. Consider `COc1ccc(-c2nc(C)cc(SCC(N)=O)n2)cc1`, for which the cytotoxicity at 10 µM was found to be 5.64%. The figure for `COc1ccc(F)cc1CN1CCCC1Cn1nc(C)nc1C` (stereo not drawn) is -2.41%; for `Cc1cnc(C(=O)N2CCc3c(nc(-c4ccncc4)[nH]c3=O)C2)cn1` it is 8.62%; for `CCc1ccccc1OC1CN(C(=O)c2cccs2)C1` it is 13.7%.

For `CC(C)c1nnc(NC(=O)CN2C(=O)c3ccccc3NC2C(C)C)s1` (stereo not drawn), the cytotoxicity at 10 µM is -10.2%. To `O=C(c1ccco1)N1CCC2(CC1)CCN(c1ncccn1)CC2` belongs 4.59%; to `N#Cc1cc2c(=O)n(CC(O)c3cccc(O)c3)ccc2[nH]c1=O` (stereo not drawn), 2.86%; to `Cc1ccsc1-c1nccn1CCN(C)S(C)(=O)=O`, -7.36%. Take `CN(C)c1nccc(C2CN(c3ccccc3)CCO2)n1` (stereo not drawn): the cytotoxicity at 10 µM was -2.4%. In the case of `Cc1cnn(CCNCc2csc(-c3ccc4c(c3)OCO4)n2)c1`, the cytotoxicity at 10 µM is -6.41%. Take `CCN1CCC2(CC1)CC(NCc1cccs1)c1ccccc1O2` (stereo not drawn): the cytotoxicity at 10 µM was -11.6%. `CCC[C@@H]1CN(Cc2ccc(C(F)(F)F)nc2)C[C@H]1C(=O)O`: the cytotoxicity at 10 µM amounted to 0.425%. To `Cc1ccccc1CN(CCO)Cc1ncc[nH]1` belongs -3.97%; to `O=C(CCc1nc(C2CC2)no1)c1ccc(F)c(F)c1`, 0.923%. The figure for `CC1(C)CN(Cc2nnc(-c3cccnc3)o2)CC[C@]1(C)O` is -10.2%; for `O=C(O)C1CN(c2cccc(F)c2)CCO1` (stereo not drawn) it is -25.2%. The figure for `COc1cccc(-c2n[nH]cc2-c2nc(CC3CCN(C)CC3)no2)c1` is -9.98%. Regarding `CC(C)c1cc(C2CCN(Cc3cc(F)cc(F)c3)CC2)[nH]n1`, the cytotoxicity at 10 µM is -7.46%. Regarding `CCCc1cnc(C)nc1N1CCC(Cn2cc(CO)nn2)CC1`, the cytotoxicity at 10 µM is -4.57%.

As for `CCOc1ncccc1CNC(=O)NC1CCOc2ccccc21` (stereo not drawn), the cytotoxicity at 10 µM is -9.65%. For the compound `Cc1ccc2c(c1)C(NCc1ncnn1C)CC2` (stereo not drawn), the cytotoxicity at 10 µM stood at 6.32%.

For `COc1ccc(CNC(=O)N(C)CC(C)(C)O)cc1OC`, the cytotoxicity at 10 µM was determined as 6.89%. The figure for `FC(F)(F)COCCN1CCc2cncnc2C1` is -2.67%; for `O=S(=O)(c1ccccc1)N1CCC2(CCCN2Cc2ccc(Cl)cc2)C1` (stereo not drawn) it is -66.3%. For the compound `CC(=O)N1CCOCC2(C1)CN(S(C)(=O)=O)CCO2` (stereo not drawn), the cytotoxicity at 10 µM is 2.84%.

Take `Cc1nn(C)c(C)c1C1CCCN1Cc1cn2ccsc2n1` (stereo not drawn): the cytotoxicity at 10 µM was -51.6%. In the case of `CCC1CCCCN1C(=O)Cn1nc(-c2ccc(C)o2)cc(N)c1=O` (stereo not drawn), the cytotoxicity at 10 µM was determined as 3.27%. To `Cc1cccc(CN2CCS(=O)(=O)[C@@H]3CCN(C(=O)C4CC4)CC[C@@H]32)n1` belongs -3.64%. Consider `CN1CC(=O)N(c2ccsc2)CC12CCN(C(=O)CC1CCCC1)C2` (stereo not drawn), for which the cytotoxicity at 10 µM is -77.3%. The figure for `Cc1ccoc1C1=NNC(=CN2CCOC(Cn3cccn3)C2)O1` (stereo not drawn) is -7.69%; for `CCn1c(C)nnc1CN(C)C1CCN(Cc2nccn2C)C1` (stereo not drawn) it is 17.8%. To `Cc1cccc(OCCN2CCN(Cc3noc(C)n3)CC2)c1` belongs -8.78%; to `O=C(c1cccnc1)N1CCCC1c1nc(O)cc(-c2ccccn2)n1` (stereo not drawn), -5.91%; to `CCc1nnc(C2Cc3ccccc3CN2Cc2nc(C3CC3)no2)o1` (stereo not drawn), -8.03%. Take `CCCn1nc2c(cc1=O)CN(CCCS(N)(=O)=O)CC2`: the cytotoxicity at 10 µM was -2.48%. Take `CC(C)c1cc(NC(=O)CN2CCC(N3CCCCC3)CC2)on1`: the cytotoxicity at 10 µM is -9.68%. The figure for `NC(=O)C1=NN2C(=NS(=O)(=O)c3ccccc32)N1` is 7.58%; for `CC[C@H]1CN2CC[C@H]1C[C@@H]2CNCc1ccc(OC)cc1` it is -1.19%.

As for `Cc1ccc(CNC(C)c2cc(F)ccc2N2CCN(C)CC2)o1` (stereo not drawn), the cytotoxicity at 10 µM was found to be 0.513%. The figure for `CCN1CCN(c2ccc(C(=O)NC(C)C(=O)N(C)C)cc2)CC1` (stereo not drawn) is -4.98%. To `Cc1nc2c(c(C)c1CC(=O)Nc1ccc(Cl)cc1)c(=O)[nH]n2C` belongs -2.85%; to `COc1ccc(C2CC(=O)NCc3nc4ccccn4c32)cn1` (stereo not drawn), -3.95%; to `CC(C)NC(=O)[C@H]1C[C@H]2NCCO[C@@H]2C1`, -134%.

On to `Cc1sc(-n2cnnn2)c(C(=O)NC(C)C)c1C`, for which the cytotoxicity at 10 µM was 2.83%. For the compound `N#Cc1ccc(S(=O)(=O)NC(=O)c2ccc3c(c2)COC3)cc1`, the cytotoxicity at 10 µM was determined as 1.39%. The figure for `Cc1cc(N(C)CC2COc3ccccc3O2)nc(C)n1` (stereo not drawn) is 38.7%; for `COCCCNc1nccc(-c2c[nH][nH]c2=O)n1` it is 7.46%. Take `Cc1cc(N2CCN(Cc3nccn3C)CC2)cc(C)n1`: the cytotoxicity at 10 µM was found to be 15.7%.

Values taken from ChEMBL document CHEMBL4513216, “Probing the Open Global Health Chemical Diversity Library for Multistage-Active Starting Points for Next-Generation Antimalarials” (ACS Infect Dis, 2020).
